Tests used:
[1] = Reaction kinetics of acrolein–azide 1,3-dipolar cycloaddition; format: physicochemical
[2] = test system: A549 cell xenograft-bearing nude mice; experiment: Intratumor therapy of xenograft mice; format: in vivo, mouse; conditions: intratumoral, 120 nmol
In short: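 Nude mice bearing A549 xenografts received intratumoral injections once daily for 12 days. Comparison groups were vehicle, the azide control, the phenyl-azide conjugate and free drug. Tumour growth, body weight and survival were monitored.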

[3] = test system: A549 cell xenograft-bearing nude mice; experiment: Intravenous therapy of xenograft mice; format: in vivo, mouse; conditions: 240 nmol; for survival: every three days for ten days; for tumor growth: every three days for ten days (four injections)
In short: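 Nude mice bearing A549 xenografts were injected intravenously every three days over ten days, four injections in total, at twice the intratumoral concentration. Comparison groups matched the intratumoral study. Tumour growth and body weight were monitored.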

[4] = In vivo drug release analysis; set-up: species or system mouse; conditions: two hours after intratumoral administration
In short: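 A549 xenograft-bearing nude mice were dosed intratumorally. Two hours later, tumour and urine extracts were analysed by RP-HPLC for intact prodrug and free drug.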

[N-]=[N+]=Nc1ccccc1 [Compound 1a, phenyl azide]
second-order rate constant (k), reaction with acrolein to give triazoline 3a ([1]; formation of triazoline 3a): 0.00065 M⁻¹ s⁻¹

CC(C)c1cccc(C(C)C)c1N=[N+]=[N-] [Compound 1d, 2,6-diisopropylphenyl azide]
second-order rate constant (k), formation of 4-formyl-1,2,3-triazole 4d ([1]; formation of 4d): 0.00095 M⁻¹ s⁻¹ | second-order rate constant (k), reaction with acrolein to give heterocycle 6 ([1]; formation of heterocycle 6): 0.00633 M⁻¹ s⁻¹ | rate ratio, formation of heterocycle 6 versus 4-formyl-1,2,3-triazole 4d ([1]; times faster): 6.6 times | rate constant ratio, 1d to heterocycle 6 versus 1a to triazoline 3a ([1]; times higher): 9.7 times

Cc1cc(C(C)C)c(N=[N+]=[N-])c(C(C)C)c1 [Compound 9, 4-methyl-2,6-diisopropyl-phenyl azide]
survival ([2]; every day for 12 days): survived less than twelve days after treatment | tumor growth ([2]; every day for 12 days): does not retard the tumor growth | tumor size ([2]; in two weeks): 900 mm^3 | tumor size ([3]; by two weeks): 800 mm^3 | survival [3]: survived less than three weeks after treatment | tumor growth [3]: does not have any effect

CO[C@@]12[C@H](COC(N)=O)C3=C(C(=O)C(C)=C(N)C3=O)N1C[C@@H]1N[C@@H]12 [MMC, mitomycin C]
body weight ([2]; every day for 12 days): more body weight loss | survival ([2]; every day for 12 days): survived less than five days after treatment | tumor growth ([2]; every day for 12 days): significantly inhibits tumor growth | inflammation and ADRs ([2]; post-treatment day 4): inflammation on the whole body | body weight ([3]; every three days): the body weight loss was very drastic | survival [3]: could not survive before the fourth injection | tumor growth [3]: significantly inhibited tumor growth | inflammation ([3]; tenth day of treatment): inflammation in the tail area | compound detected in tumor extract [4]: the free drug could not be detected from the tumor | compound detected in urine extract [4]: the secreted MMC drug was present in the urine

Reference: article PMC8873552 (Chemical Science, 2021)
